Assay outcomes (PubChem BioAssay)
The list is not random: actives were taken first. Their share in the collection is about 11%.
Lmaj promast = reduces viability of Leishmania major promastigotes; inhibition, % at 10 µM; resazurin fluorescence viability; AID 1063; 9% of 200,000 active;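 also: promastigotes grown with compound for 44 hours at 28 °C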
Diaphorase act = counter-screen for diaphorase-based assays: diaphorase activators and chemical reducers; Diaphorase/resazurin coupled assay, resorufin fluorescence, 16 min; active compounds read high; 1 = vehicle wells, 0 = NADH-free wells; activation factor at 20 µM; 0.005% of 190,000 active; AID 1229;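 active = diaphorase activity raised at least twofold by the compound at 20 µM; inactive = activation factor below 2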
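Material: bacterial diaphorase enzyme (C. kluyveri); amount: enzyme 0.07 U/mL final; reagent: NADH substrate 0.114 mM plus resazurin dye 0.1 mM, final; doses: single compound dose of 20 µM, 1% DMSO final; timing: 16 min enzyme reaction, ambient temperature; measured by: fluorescence of resorufin, 544 nm excitation, 590 nm emission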
Diaph inh CS = counter-screen for diaphorase-based assays: diaphorase inhibitors and chemical oxidizers | diaphorase resazurin-to-resorufin fluorescence, NADH, 16 min; bacterial (C. kluyveri) enzyme, not human | inhibition, % at 20 µM | 0.69% of 190,000 active | AID 1217;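 active = primary screen inhibition at 20 µM above a set limit, cut at about 50% in these data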;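 also: plate controls were DMSO with full reaction for no effect and wells lacking NADH for full effect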
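Test system: diaphorase enzyme from Clostridium kluyveri; amount: diaphorase at 0.14 U/mL in enzyme working solution; detection: fluorescence of resorufin formed from resazurin, Ex 544/Em 590 nm; times: reaction incubation of 16 min at room temperature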
G6PDH counter = L. mesenteroides G6PDH inhibition counter-screen | inhibition, % at 5 µM | 0.12% of 200,000 active | AID 1020 | Purified L. mesenteroides G6PDH, diaphorase/resazurin coupled fluorescence, 45 min
WT yeast gro inh = growth inhibition of WT yeast, mitochondrial fusion screen | mitochondrial fusion phenotypic screen, WT strain | inhibition, % at 10 µM | 2.1% of 190,000 active | AID 1362; in the data active = inhibition above about 58%; tested in S. cerevisiae
Active calls of the source: *. Rule as the data show it, unless noted: active = inhibition above about 50%; inactive = the rest.

Screening O=C(O)c1ccccc1C(=O)c1ccc(Br)s1 returned Lmaj promast -3.7, Diaphorase act 1, Diaph inh CS 1.5, G6PDH counter 3.1 and WT yeast gro inh -3.7.
`CS(=O)(=O)N1CCN(c2ccc(NC(=O)C(c3ccccc3)c3ccccc3)cc2)CC1` gave Lmaj promast 6.6, Diaphorase act 0.8, Diaph inh CS 17.2, G6PDH counter -5.9 and WT yeast gro inh 4.8.
`O=[N+]([O-])c1ccc(S(=O)(=O)CC(CN2CCCCC2)N2CCCCC2)cc1` (centres undefined) gave Lmaj promast 100.6*, Diaphorase act 1.1, Diaph inh CS -12.3, G6PDH counter 12.9 and WT yeast gro inh 2.9.
Cc1ccc(-n2nnnc2-c2cnc(-c3cccnc3)nc2C(F)(F)F)cc1 was read as Lmaj promast 4.5, Diaphorase act 0.9, Diaph inh CS 13.0, G6PDH counter -2.1 and WT yeast gro inh 18.2.
For O=[N+]([O-])c1c(C(Cl)Cl)nn(-c2ccc(Cl)cc2)c1N1CCCCC1 the results were Lmaj promast 10.2, Diaphorase act 0.9, Diaph inh CS 9.5, G6PDH counter 5.3 and WT yeast gro inh 74.8*.
O=C(C1CCCN(Cc2ccccc2Br)C1)N1CCCCC1 (centres undefined) was read as Lmaj promast 45.5, Diaphorase act 0.8, Diaph inh CS 20.9, G6PDH counter 4.1 and WT yeast gro inh 13.2.
For COc1ccc(S(=O)(=O)N2CCCCCC2)cc1C(=O)OCc1c(C)noc1C the results were Lmaj promast 10.3, Diaphorase act 0.8, Diaph inh CS 16.0, G6PDH counter -1.7 and WT yeast gro inh 97.3*.
Screening CCN(CC)Cc1c(NC(=O)c2ccccc2)sc(C)c1C returned Lmaj promast 20.6, Diaphorase act 0.9, Diaph inh CS 8.3, G6PDH counter 1.8 and WT yeast gro inh 26.0.
For Cc1c2c(nc3ccccc13)CCC(C(C)(C)C)C2 (centres undefined) the results were Lmaj promast 48.9, Diaphorase act 1, Diaph inh CS -2.0, G6PDH counter 2.3 and WT yeast gro inh 68.3*.
COc1ccccc1N1CCN(C(=S)Nc2cccc(C)c2)CC1 was read as Lmaj promast 0.8, G6PDH counter 14.5 and WT yeast gro inh 2.2.
`CN(C)CCC=C1c2ccccc2CCc2ccccc21` gave Lmaj promast 87.9*, Diaphorase act 0.9, Diaph inh CS 8.4, G6PDH counter 2.8 and WT yeast gro inh 11.6.
For CCOC(=O)C1CCN(c2c(C(=O)c3ccccc3)cnc3ccc(Cl)cc23)CC1 the results were Lmaj promast 34.2, Diaphorase act 1, Diaph inh CS 2.3, G6PDH counter 4.8 and WT yeast gro inh 75.2*.
For Cc1cc(N2CCCC2)nc2ccc(NC(=S)NCCCOC(C)C)cc12 the results were Lmaj promast 92.8*, Diaphorase act 1.1, Diaph inh CS -9.2, G6PDH counter 2.3 and WT yeast gro inh -8.4.
O=C(CCC1CCCN(Cc2ccc3c(c2)CCO3)C1)NCc1ccc(F)c(F)c1 (centres undefined) was read as Lmaj promast 98.7*, Diaphorase act 0.9, Diaph inh CS 6.6, G6PDH counter 1.5 and WT yeast gro inh -9.2.
Screening CCCCCCNCc1c(F)cccc1Cl returned Lmaj promast -2.7, Diaphorase act 0.8, Diaph inh CS 18.7, G6PDH counter 4.9 and WT yeast gro inh 12.5.
`O=C(NCC1CCCO1)C(c1cccs1)N(C(=O)c1ccc(-c2ccccc2)[nH]1)C1CCCC1` (centres undefined) gave Lmaj promast 92.2*, Diaphorase act 0.8, Diaph inh CS 17.1, G6PDH counter 3.6 and WT yeast gro inh 26.8.
O=C(NCc1cccnc1)C(=O)NCC(c1ccco1)N1CCN(c2ccc(F)cc2)CC1 (centres undefined) was read as Lmaj promast 47.6, Diaphorase act 1, Diaph inh CS -2.5, G6PDH counter -2.2 and WT yeast gro inh -3.4.
Screening CC(C)(C)NC(=O)C(c1cccs1)N(CC1CCCO1)C(=O)c1ccc(-c2ccccc2)[nH]1 (centres undefined) returned Lmaj promast 42.8, Diaphorase act 0.7, Diaph inh CS 29.9, G6PDH counter -6.2 and WT yeast gro inh 56.1.
`CCCS(=O)(=O)c1nc(S(=O)(=O)c2ccc(C)cc2)c(NCCN2CCOCC2)s1` gave Lmaj promast -4.7, Diaphorase act 0.9, Diaph inh CS 11.4, G6PDH counter 9.6 and WT yeast gro inh -0.3.
CNC(=S)N1CCC(NC(=O)C23CC4CC(CC(C4)C2)C3)CC1 was read as Lmaj promast -2.6, Diaphorase act 0.8, Diaph inh CS 22.0, G6PDH counter 4.0 and WT yeast gro inh -5.2.
CC(C)Cn1c(N)c(C(=O)COC(=O)c2ccc(Cl)cc2)c(=O)n(C)c1=O was read as Lmaj promast 17.5, Diaphorase act 0.9, Diaph inh CS 10.1, G6PDH counter -6.1 and WT yeast gro inh 22.6.
For CCc1cc(CNC(=O)CC2C(=O)NCCN2Cc2c(F)cccc2Cl)on1 (centres undefined) the results were Lmaj promast -2.6, Diaphorase act 1, Diaph inh CS 3.4, G6PDH counter 10.4 and WT yeast gro inh -7.0.
Cc1nc2ccc(NC(=S)N3CCN(c4ccccn4)CC3)cc2nc1C was read as Lmaj promast 9.3, Diaphorase act 0.8, Diaph inh CS 19.1, G6PDH counter -24.8 and WT yeast gro inh -6.9.
Screening COc1ccc(CCNC(=O)c2cnn3cccnc23)cc1OC returned Lmaj promast 15.6, Diaphorase act 0.8, Diaph inh CS 23.6, G6PDH counter -3.7 and WT yeast gro inh -8.8.
For O/N=C/c1cc(Br)ccc1OCc1ccc(F)cc1 the results were Lmaj promast 99.6*.
`CCOC(=O)c1cc(-c2ccc(C)cc2)nc2nc(SC)[nH]c(=O)c12` gave Lmaj promast 56.0*, Diaphorase act 1, Diaph inh CS -1.3, G6PDH counter 10.4 and WT yeast gro inh -14.3.
CC(C)Oc1ccc(OCCNC2CCCC2)cc1 was read as Lmaj promast 78.8*, Diaphorase act 1, Diaph inh CS -2.8, G6PDH counter 3.8 and WT yeast gro inh 5.8.
COCCNC(=O)C(OC(=O)c1cc2oc(C)cc2n1C)C(C)C (centres undefined) was read as Lmaj promast 39.8, Diaphorase act 1.1, Diaph inh CS -5.7, G6PDH counter 6.6 and WT yeast gro inh 8.2.
For CSc1nc(Oc2ccc(C)cc2)cc(C(F)(F)F)n1 the results were Lmaj promast -1.1, Diaphorase act 0.9, Diaph inh CS 8.7, G6PDH counter 0.3 and WT yeast gro inh -7.2.
